Published values pooled from the literature.
Each line is one published result; the experiments were not run side by side.
CA12: Carbonic anhydrase 12 (CA12, Homo sapiens, UniProt O43570)
USP51: Ubiquitin carboxyl-terminal hydrolase 51 (USP51, Homo sapiens, UniProt Q70EK9)
SLC6A3: Sodium-dependent dopamine transporter (SLC6A3, Homo sapiens, UniProt Q01959)
DRD3: D(3) dopamine receptor (DRD3, Homo sapiens, UniProt P35462)
Slc6a1: Sodium- and chloride-dependent GABA transporter 1 (Slc6a1, Rattus norvegicus, UniProt P23978)

With `N#CC1CSc2[nH]c(=O)sc2C1c1cn(-c2ccccc2)nc1-c1ccc(Br)cc1` (stereo not drawn) the inhibition was 28.1% (CA12; enzyme activity, inhibitor, absorbance; 10 nM).
`Nc1ncnc2c1ncn2[C@@H]1O[C@H](CO)C[C@H]1O` has an inhibition of 24% (USP51; enzyme activity, inhibitor; 5 µM).
For `Clc1ccc(C(c2ccccc2)c2nnnn2CCCCN2CCN(CCCc3ccccc3)CC2)cc1` (stereo not drawn), the inhibition was 81.6% (SLC6A3; transporter uptake, inhibitor; HEK293; 1 µM).
The inhibition of `O=C(c1ccccc1Cl)N1CCN(CCNc2cc(=O)oc3ccccc23)CC1` is reported as -5.2% (DRD3; enzyme activity, inhibitor; 10 µM).
With `CCOC(=O)C1CSc2[nH]c(=O)sc2C1c1cn(-c2ccccc2)nc1-c1ccc(C)cc1` (stereo not drawn) the inhibition was 28% (CA12; enzyme activity, inhibitor, absorbance; 0.1 µM).
`CC(=O)c1ccc(O)c(C(=O)O)c1` has an inhibition of 29% (USP51; enzyme activity, inhibitor; 5 µM).
`Clc1ccc(C(c2ccccc2)c2nnnn2CCCCN2CCC(Cc3ccc(Cl)c(Cl)c3)CC2)cc1` (stereo not drawn) gave an inhibition of 67.8% (SLC6A3; transporter uptake, inhibitor; HEK293; 1 µM).
For `OC[C@H]1NC[C@H](O)[C@@H](O)[C@@H]1O`, the inhibition was 0% (USP51; enzyme activity, inhibitor; 5 µM).
With `CCn1c2ccccc2c2cc(CNCCCN3CCOCC3)ccc21` the inhibition was 13.5% (DRD3; enzyme activity, inhibitor; 10 µM).
The inhibition of `Clc1ccc(C(c2ccccc2)c2nnnn2CCCCN2CCN(CC=Cc3ccccc3)CC2)cc1` (stereo not drawn) is reported as 82.2% (SLC6A3; transporter uptake, inhibitor; HEK293; 1 µM).
`O=c1c(O[C@@H]2O[C@H](CO)[C@H](O)[C@H](O)[C@H]2O)c(-c2ccc(O)c(O)c2)oc2cc(O)cc(O)c12` has an inhibition of 54% (USP51; enzyme activity, inhibitor; 5 µM).
`Cc1cccc(N2CCN(CC(O)COc3ccc4ccccc4c3)CC2)c1C` (stereo not drawn) gave an inhibition of 52.9% (DRD3; enzyme activity, inhibitor; 10 µM).
`C=C1C[C@@]2(O)O[C@@]3(C[C@H]2C(C)C)[C@@H](C)CC[C@@H]13` has an inhibition of 11% (USP51; enzyme activity, inhibitor; 5 µM).
`O=C1C2CCCN2C(=O)N1CCCCN1CCN(c2cccc(Cl)c2)CC1` (stereo not drawn) has an inhibition of 63.4% (DRD3; enzyme activity, inhibitor; 10 µM).
For `CCOC(=O)C1CSc2[nH]c(=O)sc2C1c1cn(-c2ccccc2)nc1-c1ccc(Cl)cc1` (stereo not drawn), the inhibition was 85.5% (CA12; enzyme activity, inhibitor, absorbance; 10 µM).
`O=c1oc2c(O)c(O)cc3c(=O)oc4c(O)c(O)cc1c4c23` gave an inhibition of 33% (USP51; enzyme activity, inhibitor; 5 µM).
The inhibition of `O=C1NC(=S)C(=Cc2cn(-c3ccccc3)nc2-c2ccc(Br)cc2)S1` is reported as 32.3% (CA12; enzyme activity, inhibitor, absorbance; 1 µM).
`O=C(c1ccc(F)cc1)N(Cc1ccccc1)C1CCCCC1` gave an inhibition of 4% (Slc6a1; transporter uptake; 10 µM).
`Fc1ccc(C(c2ccc(F)cc2)c2nnnn2CCCN2CCC(CCCc3ccccc3)CC2)cc1` has an inhibition of 33.1% (SLC6A3; transporter uptake, inhibitor; HEK293; 1 µM).
For `O=c1cc(-c2ccccc2)oc2cc(O)c(O)c(O)c12`, the inhibition was 95% (USP51; enzyme activity, inhibitor; 5 µM).
`CC(=O)Nc1ccc(N2C(=O)CC(NCCc3ccccc3)C2=O)cc1` (stereo not drawn) gave an inhibition of 5.54% (DRD3; enzyme activity, inhibitor; 10 µM).
`O=C(/C=C/C=C/c1ccc2c(c1)OCO2)N1CCCCC1` gave an inhibition of 31% (USP51; enzyme activity, inhibitor; 5 µM).
With `COc1cc(CNCCc2c[nH]c3ccccc23)cc(Cl)c1OCC(N)=O` the inhibition was 39.6% (DRD3; enzyme activity, inhibitor; 10 µM).
`O=C(Nc1ccc(S(=O)(=O)N2CCC(Cl)CC2)cc1)c1ccc([N+](=O)[O-])o1` has an inhibition of 17% (Slc6a1; ligand displacement, radioligand; 10 µM).
